Measured values taken from ChEMBL document CHEMBL5653631, “A Potent and Selective ULK1 Inhibitor Suppresses Autophagy and Sensitizes Cancer Cells to Nutrient Stress” (iScience, 2018).
One block for each compound: values may come before it.

Columns and labels:
[1] = target: Proto-oncogene tyrosine-protein kinase ROS (Homo sapiens) (UniProt P08922); assay: Inhibition of human recombinant ROS at 500 nM related to control ULK1
[2] = target: Homeodomain-interacting protein kinase 3 (Homo sapiens) (UniProt Q9H422); assay: Inhibition of human recombinant HIPK3 at 500 nM related to control ULK1
[3] = target: T1, Serine/threonine-protein kinase BRSK1 (Homo sapiens) (UniProt Q8TDC3); assay: Inhibition of human recombinant BRSK1 at 15 nM in presence of ATP by radiometric assay relative to control
T1 sequence (whole entry): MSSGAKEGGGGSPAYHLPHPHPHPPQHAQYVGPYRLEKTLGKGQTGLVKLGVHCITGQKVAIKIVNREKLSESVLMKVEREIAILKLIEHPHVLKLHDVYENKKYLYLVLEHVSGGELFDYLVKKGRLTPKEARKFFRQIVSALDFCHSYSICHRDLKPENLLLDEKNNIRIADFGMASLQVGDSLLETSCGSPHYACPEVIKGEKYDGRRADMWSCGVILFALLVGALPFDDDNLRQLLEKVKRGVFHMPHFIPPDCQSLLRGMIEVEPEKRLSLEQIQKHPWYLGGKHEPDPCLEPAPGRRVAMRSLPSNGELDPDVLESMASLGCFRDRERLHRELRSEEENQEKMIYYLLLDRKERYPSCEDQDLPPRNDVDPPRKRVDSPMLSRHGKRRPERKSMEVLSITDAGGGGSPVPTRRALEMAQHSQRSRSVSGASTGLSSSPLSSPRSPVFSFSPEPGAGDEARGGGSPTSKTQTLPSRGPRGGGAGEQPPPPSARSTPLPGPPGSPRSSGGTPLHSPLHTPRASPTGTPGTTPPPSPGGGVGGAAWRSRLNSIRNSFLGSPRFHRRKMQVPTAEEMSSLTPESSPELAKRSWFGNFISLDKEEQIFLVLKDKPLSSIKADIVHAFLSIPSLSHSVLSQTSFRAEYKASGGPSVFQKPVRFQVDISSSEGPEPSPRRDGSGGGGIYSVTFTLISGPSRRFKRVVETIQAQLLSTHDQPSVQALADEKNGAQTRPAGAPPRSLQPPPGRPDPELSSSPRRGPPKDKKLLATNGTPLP
Summary of the method: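 Part of a radiometric in vitro activity panel of 327 recombinant human kinases. Each kinase was tested in duplicate at one inhibitor concentration. Activity remaining was expressed as a percentage of the vehicle control, and percent inhibition was taken as 100 minus that value.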

[4] = target: T2, Serine/threonine-protein kinase TAO3 (Homo sapiens) (UniProt Q9H2K8); assay: Inhibition of human recombinant TAO3 at 40 nM related to control ULK1
T2 sequence (whole entry): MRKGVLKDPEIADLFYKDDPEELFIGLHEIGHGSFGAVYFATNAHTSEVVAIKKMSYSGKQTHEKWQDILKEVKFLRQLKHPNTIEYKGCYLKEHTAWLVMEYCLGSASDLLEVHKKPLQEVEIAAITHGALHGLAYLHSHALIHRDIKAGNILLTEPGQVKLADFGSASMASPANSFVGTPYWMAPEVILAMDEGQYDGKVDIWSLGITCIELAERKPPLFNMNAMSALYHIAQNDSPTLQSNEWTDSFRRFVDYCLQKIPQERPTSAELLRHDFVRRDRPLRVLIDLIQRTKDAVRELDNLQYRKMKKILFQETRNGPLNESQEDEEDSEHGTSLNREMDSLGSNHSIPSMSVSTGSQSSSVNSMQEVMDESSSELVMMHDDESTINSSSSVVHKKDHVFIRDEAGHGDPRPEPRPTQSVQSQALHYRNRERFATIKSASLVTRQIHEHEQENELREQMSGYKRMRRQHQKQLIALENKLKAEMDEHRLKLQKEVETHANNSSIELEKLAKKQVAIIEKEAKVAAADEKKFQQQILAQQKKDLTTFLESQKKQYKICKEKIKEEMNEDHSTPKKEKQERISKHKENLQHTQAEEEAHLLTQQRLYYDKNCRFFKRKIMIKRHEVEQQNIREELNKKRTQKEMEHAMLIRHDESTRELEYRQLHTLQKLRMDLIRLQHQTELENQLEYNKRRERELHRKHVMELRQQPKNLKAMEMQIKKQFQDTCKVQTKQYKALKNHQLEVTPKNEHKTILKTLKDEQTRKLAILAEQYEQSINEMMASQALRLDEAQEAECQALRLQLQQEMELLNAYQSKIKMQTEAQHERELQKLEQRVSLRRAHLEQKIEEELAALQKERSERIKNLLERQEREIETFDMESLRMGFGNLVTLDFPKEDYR

[5] = target: T3, Serine/threonine-protein kinase tousled-like 1 (Homo sapiens) (UniProt Q9UKI8); assay: Inhibition of human recombinant TLK1 at 40 nM related to control ULK1
T3 sequence (whole entry): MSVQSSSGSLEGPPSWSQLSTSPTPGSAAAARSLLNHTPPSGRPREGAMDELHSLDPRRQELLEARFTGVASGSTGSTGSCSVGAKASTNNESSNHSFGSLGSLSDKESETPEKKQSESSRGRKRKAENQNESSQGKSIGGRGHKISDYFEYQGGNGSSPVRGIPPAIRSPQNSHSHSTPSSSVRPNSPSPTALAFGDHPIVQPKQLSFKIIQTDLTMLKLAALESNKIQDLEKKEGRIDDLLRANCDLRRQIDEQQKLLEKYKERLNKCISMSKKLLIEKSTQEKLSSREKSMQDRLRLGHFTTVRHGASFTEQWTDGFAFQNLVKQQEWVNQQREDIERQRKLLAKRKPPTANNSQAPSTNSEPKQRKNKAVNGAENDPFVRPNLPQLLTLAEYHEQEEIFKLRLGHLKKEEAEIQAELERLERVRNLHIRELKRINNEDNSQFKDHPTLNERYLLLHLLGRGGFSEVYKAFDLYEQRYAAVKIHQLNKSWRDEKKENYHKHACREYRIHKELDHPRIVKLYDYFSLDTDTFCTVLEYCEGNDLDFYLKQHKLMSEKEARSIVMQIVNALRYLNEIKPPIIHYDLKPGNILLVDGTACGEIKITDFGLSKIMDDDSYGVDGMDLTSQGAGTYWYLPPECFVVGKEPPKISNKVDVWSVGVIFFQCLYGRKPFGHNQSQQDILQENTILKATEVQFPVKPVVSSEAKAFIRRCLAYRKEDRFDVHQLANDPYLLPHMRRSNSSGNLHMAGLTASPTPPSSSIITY

Chain of Proto-oncogene tyrosine-protein kinase ROS (Homo sapiens) (P08922 whole entry): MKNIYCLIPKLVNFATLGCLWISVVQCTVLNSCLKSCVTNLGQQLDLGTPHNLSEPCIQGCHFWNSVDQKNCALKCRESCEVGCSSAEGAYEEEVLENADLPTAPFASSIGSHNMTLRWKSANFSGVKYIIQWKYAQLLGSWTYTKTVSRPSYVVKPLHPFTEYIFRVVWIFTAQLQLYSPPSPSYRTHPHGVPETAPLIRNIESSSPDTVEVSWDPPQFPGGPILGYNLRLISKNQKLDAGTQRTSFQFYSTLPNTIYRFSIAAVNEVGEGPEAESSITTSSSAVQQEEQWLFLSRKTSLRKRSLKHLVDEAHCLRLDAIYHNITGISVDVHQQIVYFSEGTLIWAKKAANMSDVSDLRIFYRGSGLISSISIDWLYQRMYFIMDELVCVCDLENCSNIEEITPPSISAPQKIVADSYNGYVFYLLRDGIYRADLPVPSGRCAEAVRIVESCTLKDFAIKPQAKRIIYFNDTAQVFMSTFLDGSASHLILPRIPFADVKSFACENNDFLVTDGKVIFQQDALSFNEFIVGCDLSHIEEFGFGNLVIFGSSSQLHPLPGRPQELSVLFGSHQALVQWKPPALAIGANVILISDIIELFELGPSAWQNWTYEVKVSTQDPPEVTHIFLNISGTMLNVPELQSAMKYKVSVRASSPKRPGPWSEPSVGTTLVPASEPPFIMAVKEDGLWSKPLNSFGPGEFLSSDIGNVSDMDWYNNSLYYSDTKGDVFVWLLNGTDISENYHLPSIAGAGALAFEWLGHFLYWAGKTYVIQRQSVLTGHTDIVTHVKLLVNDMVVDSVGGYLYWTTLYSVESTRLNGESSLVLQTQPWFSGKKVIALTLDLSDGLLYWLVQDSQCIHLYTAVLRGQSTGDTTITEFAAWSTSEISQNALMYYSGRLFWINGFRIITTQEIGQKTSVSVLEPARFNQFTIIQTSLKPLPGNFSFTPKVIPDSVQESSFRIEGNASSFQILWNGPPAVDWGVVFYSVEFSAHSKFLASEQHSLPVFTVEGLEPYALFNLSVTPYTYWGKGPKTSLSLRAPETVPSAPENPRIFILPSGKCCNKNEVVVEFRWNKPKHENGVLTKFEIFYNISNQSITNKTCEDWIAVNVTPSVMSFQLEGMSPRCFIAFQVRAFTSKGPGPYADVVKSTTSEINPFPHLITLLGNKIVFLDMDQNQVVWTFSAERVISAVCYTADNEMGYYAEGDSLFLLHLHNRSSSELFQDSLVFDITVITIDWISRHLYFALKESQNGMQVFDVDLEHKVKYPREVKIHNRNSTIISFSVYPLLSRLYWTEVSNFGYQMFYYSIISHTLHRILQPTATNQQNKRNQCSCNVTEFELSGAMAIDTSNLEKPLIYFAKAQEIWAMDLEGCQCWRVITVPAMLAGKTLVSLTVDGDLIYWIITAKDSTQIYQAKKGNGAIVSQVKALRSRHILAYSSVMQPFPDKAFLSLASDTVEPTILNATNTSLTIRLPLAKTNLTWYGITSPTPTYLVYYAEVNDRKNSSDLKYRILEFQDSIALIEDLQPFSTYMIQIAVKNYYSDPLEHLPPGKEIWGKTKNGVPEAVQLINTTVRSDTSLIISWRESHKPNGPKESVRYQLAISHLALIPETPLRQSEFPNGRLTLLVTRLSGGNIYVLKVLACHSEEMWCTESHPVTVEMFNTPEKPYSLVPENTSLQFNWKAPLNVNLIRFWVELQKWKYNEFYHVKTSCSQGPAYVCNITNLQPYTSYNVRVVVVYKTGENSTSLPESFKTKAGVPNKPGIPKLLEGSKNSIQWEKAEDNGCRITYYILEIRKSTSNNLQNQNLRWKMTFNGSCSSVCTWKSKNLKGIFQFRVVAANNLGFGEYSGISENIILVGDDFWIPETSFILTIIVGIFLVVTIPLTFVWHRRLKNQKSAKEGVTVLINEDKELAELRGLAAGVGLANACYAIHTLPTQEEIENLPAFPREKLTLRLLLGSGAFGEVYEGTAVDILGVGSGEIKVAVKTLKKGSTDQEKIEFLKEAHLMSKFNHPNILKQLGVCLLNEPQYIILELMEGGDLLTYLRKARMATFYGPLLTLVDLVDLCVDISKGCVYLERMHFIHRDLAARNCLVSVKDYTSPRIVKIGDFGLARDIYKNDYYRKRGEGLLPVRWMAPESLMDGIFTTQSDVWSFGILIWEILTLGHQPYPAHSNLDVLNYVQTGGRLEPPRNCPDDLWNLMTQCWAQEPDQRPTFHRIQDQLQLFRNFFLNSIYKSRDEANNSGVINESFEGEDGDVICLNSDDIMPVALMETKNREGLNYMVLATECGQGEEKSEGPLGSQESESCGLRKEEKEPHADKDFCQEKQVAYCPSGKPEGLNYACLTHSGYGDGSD
Chain of Homeodomain-interacting protein kinase 3 (Homo sapiens) (Q9H422 whole entry, looked up): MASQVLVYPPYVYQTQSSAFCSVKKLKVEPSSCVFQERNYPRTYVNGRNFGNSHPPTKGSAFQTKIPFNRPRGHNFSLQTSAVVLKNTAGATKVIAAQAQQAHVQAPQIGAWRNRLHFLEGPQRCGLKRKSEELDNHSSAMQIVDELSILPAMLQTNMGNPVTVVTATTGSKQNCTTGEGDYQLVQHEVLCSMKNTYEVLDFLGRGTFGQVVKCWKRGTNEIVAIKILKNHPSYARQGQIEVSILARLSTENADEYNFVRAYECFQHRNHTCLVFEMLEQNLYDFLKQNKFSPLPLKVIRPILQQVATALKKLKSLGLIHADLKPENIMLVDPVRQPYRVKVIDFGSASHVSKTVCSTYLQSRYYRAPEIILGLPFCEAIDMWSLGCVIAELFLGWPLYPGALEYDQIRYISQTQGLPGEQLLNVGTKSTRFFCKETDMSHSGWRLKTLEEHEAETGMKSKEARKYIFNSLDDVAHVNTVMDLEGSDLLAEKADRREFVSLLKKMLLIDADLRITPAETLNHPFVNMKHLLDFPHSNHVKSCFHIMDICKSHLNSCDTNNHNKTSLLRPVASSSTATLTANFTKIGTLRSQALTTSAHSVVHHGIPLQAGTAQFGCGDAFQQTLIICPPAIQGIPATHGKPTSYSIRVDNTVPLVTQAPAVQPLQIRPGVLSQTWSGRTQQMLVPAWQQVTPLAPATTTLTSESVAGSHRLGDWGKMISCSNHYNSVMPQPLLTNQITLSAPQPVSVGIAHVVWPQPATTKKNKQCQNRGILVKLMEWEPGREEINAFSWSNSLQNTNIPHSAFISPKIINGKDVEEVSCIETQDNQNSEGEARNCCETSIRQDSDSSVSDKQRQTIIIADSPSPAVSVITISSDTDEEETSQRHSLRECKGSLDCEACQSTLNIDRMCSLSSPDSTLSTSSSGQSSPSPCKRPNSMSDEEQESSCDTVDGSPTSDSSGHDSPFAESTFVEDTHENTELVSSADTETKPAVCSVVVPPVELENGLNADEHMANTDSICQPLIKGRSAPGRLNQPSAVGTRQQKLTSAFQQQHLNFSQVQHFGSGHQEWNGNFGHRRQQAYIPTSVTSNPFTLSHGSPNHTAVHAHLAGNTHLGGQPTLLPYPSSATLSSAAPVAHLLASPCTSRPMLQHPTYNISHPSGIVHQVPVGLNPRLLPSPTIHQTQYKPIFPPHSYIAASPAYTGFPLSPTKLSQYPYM

- fold change (FC) [1]: 0
- fold change (FC) [2]: 0.08
SMILES: CNC(=O)c1ccccc1Oc1nc(Nc2cc(OC)c(OC)c(OC)c2)ncc1Br

- inhibition [3]: 13%
SMILES: CC(C)[C@H](NC(=O)c1cc(-c2cnn3cc(-c4ccc(OCCN5CCCCC5)cc4)cnc23)cs1)C(F)(F)F

- fold change (FC) [4]: 0
- fold change (FC) [5]: 0
SMILES: O=C(N[C@@H](C1CC1)C(F)(F)F)c1cc(-c2cnn3cc(-c4ccc(F)cc4)cnc23)cs1
